Legend:
SK-MEL-28 [1] = experiment: Cytotoxicity against human SK-MEL-28 cells assessed as reduction in cell viability preincubated for 16 hrs in dark condition subsequently incubated for 48 hrs by alamar blue assay; type: cell-based
How it was run: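 SK-MEL-28 human melanoma cells, ~550,000–600,000 cells/mL, settled 3 h at 37 °C, 5% CO₂. Compounds were serially diluted in DPBS and tested over 1 nM to 300 μM. Plates were kept dark in the incubator for 16 h, then 48 h more. alamarBlue was then added for 15–16 h, and viability was read by fluorescence (ex 530, em 620 nm) to give EC₅₀.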

SK-MEL-28 [2] = experiment: Phototoxicity against human SK-MEL-28 cells assessed as reduction in cell viability preincubated for 16 hrs followed by irradiated with 100 J/cm2 625 nanometer red light for 60 mins and measured after 48 hrs by alamar blue assay; type: functional, cell-based; settings: SK-MEL-28, light or radiation study
How it was run: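 Cells (SK-MEL-28, ~550,000–600,000 cells/mL) were dosed with compound at 1 nM–300 μM in DPBS dilutions, with a 16 h drug-to-light interval at 37 °C. They were irradiated with a 625 nm LED array at 27.8 mW/cm² to 100 J/cm². After 48 h of incubation, alamarBlue was added for 15–16 h and fluorescence was read (ex 530, em 620 nm) to give EC₅₀.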

SK-MEL-28 [3] = experiment: Phototherapeutic index, ratio of EC50 for cytotoxicity against human SK-MEL-28 cells in dark condition to EC50 for phototoxicity against human SK-MEL-28 cells preincubated for 16 hrs followed by irradiated with 100 J/cm2 625 nanometer red light for 60 mins
How it was run: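 PI for red light, calculated as dark EC₅₀ divided by red-light EC₅₀ in SK-MEL-28 cells. Viability was read 48 h later by alamarBlue fluorescence.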

SK-MEL-28 [4] = experiment: Phototoxicity against human SK-MEL-28 cells assessed as reduction in cell viability preincubated for 16 hrs followed by irradiated with 100 J/cm2 400 to 700 nanometer visible light for 48 mins and measured after 48 hrs by alamar blue assay; settings: SK-MEL-28, light or radiation study
SK-MEL-28 [5] = experiment: Phototherapeutic index, ratio of EC50 for cytotoxicity against human SK-MEL-28 cells in dark condition to EC50 for phototoxicity against human SK-MEL-28 cells preincubated for 16 hrs followed by irradiated with 100 J/cm2 400 to 700 nanometer visible light for 48 mins

In the case of `COC1=C2c3c4c5c(c(O)cc(OC)c5c5c(OC)cc(O)c(c35)C1=O)C(=O)[C@H](OC)[C@]41C[C@](C)(O)[C@H]2[C@]1(C)O`, the EC50 (SK-MEL-28 [1]) is reported as over 300000 nM, the EC50 (SK-MEL-28 [2]) is reported as 1280 nM and the “Ratio EC50” value (SK-MEL-28 [3]) is reported as over 234. The EC50 (SK-MEL-28 [4]) was 135 nM and the “Ratio EC50” value (SK-MEL-28 [5]) was over 2222.
In the case of `COC1=C2c3c4c5c(c(O)cc(OC)c5c5c(OC)cc(O)c(c35)C1=O)C(=O)C[C@]41C[C@](C)(O)[C@H]2[C@]1(C)O`, the EC50 (SK-MEL-28 [1]) is reported as 98700 nM, the EC50 (SK-MEL-28 [2]) is reported as 2550 nM and the “Ratio EC50” value (SK-MEL-28 [3]) is reported as 39. For the same molecule, the EC50 (SK-MEL-28 [4]) was 176 nM and the “Ratio EC50” value (SK-MEL-28 [5]) was 561.
With `COC1=C(C(C)=O)C2=C(C)Cc3c(OC)c(=O)c(O)c4cc(OC)c5c(OC)cc(O)c6c(c2c3c4c56)C1=O` the EC50 (SK-MEL-28 [1]) was 43700 nM, the EC50 (SK-MEL-28 [2]) was 15.7 nM and the “Ratio EC50” value (SK-MEL-28 [3]) was 2783. For the same molecule, the EC50 (SK-MEL-28 [4]) was 14.7 nM and the “Ratio EC50” value (SK-MEL-28 [5]) was 2973.
With `COc1c(O)c2c(=O)cc(OC)c3c4c(OC)cc(O)c5c(=O)c(OC)c6c(c(c1[C@H](C(C)=O)[C@](C)(O)C6)c23)c54` the EC50 (SK-MEL-28 [1]) was 130000 nM, the EC50 (SK-MEL-28 [2]) was 59.2 nM and the “Ratio EC50” value (SK-MEL-28 [3]) was 2196. For the same molecule, the EC50 (SK-MEL-28 [4]) was 53.5 nM and the “Ratio EC50” value (SK-MEL-28 [5]) was 2430.
`COc1c(O)c2c(=O)cc(OC)c3c4c(OC)cc(=O)c5c(O)c(OC)c6c(c(c1C[C@@](C)(O)[C@@H]6C(C)=O)c23)c54` was tested, and the EC50 (SK-MEL-28 [1]) was 39300 nM, the EC50 (SK-MEL-28 [2]) was 15.3 nM and the “Ratio EC50” value (SK-MEL-28 [3]) was 2569. For the same molecule, the EC50 (SK-MEL-28 [4]) was 10.3 nM and the “Ratio EC50” value (SK-MEL-28 [5]) was 3816.
With `COC1=C2c3c4c5c(c(O)cc(OC)c5c5c(OC)cc(O)c(c35)C1=O)C(=O)[C@H](OC)[C@]41C[C@@](C)(O)[C@H]2[C@]1(C)O` the EC50 (SK-MEL-28 [1]) was 132000 nM, the EC50 (SK-MEL-28 [2]) was 603 nM and the “Ratio EC50” value (SK-MEL-28 [3]) was 219. For the same molecule, the EC50 (SK-MEL-28 [4]) was 172 nM and the “Ratio EC50” value (SK-MEL-28 [5]) was 767.

From ChEMBL document CHEMBL4699461, “Enhanced Production and Anticancer Properties of Photoactivated Perylenequinones” (J Nat Prod, 2020)
